Assay results from ChEMBL document CHEMBL2406982, “Structure-activity relationships of new cyanothiophene inhibitors of the essential peptidoglycan biosynthesis enzyme MurF” (Eur J Med Chem, 2013).
≈ marks a conversion by molar mass, not a printed value. Calls of active or inactive are those of the source. The calls are words filed in the database; no cut-off is given here.

What was measured:
Streptococcus pneumoniae = assay: Antimicrobial activity against Streptococcus pneumoniae R6 by broth microdilution method; format: functional
Summary of the method: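 MIC by CLSI broth microdilution in Mueller-Hinton broth supplemented with 5% (v/v) lysed horse blood.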

Staphylococcus aureus [1] = assay: Antimicrobial activity against Staphylococcus aureus SH1000 by broth microdilution method; format: functional, organism-based
Summary of the method: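 MIC by broth microdilution in Mueller-Hinton broth following CLSI guidelines.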

Escherichia coli [2] = assay: Antimicrobial activity against Escherichia coli AB734 by broth microdilution method; format: functional, organism-based
Summary of the method: (§1)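 Broth microdilution MIC per CLSI guidelines in Mueller-Hinton broth. E. coli 1411 and AB734 were also tested with added polymyxin B nonapeptide to permeabilise the outer membrane.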

Escherichia coli [3] = assay: Antimicrobial activity against Escherichia coli 1411 by broth microdilution method; format: functional, organism-based; summary of the method: as §1
Staphylococcus aureus [4] = assay: Inhibition of Staphylococcus aureus MurF using D-Ala-D-Ala/UMtri-L-Lys as substrate assessed as residual activity at 100 uM after 15 mins by Malachite green method
Summary of the method: (§2)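 S. aureus MurF, purified, assayed in 50 mM Hepes pH 8.0 with 20 mM MgCl2 and 0.005% Triton X-114, with D-Ala-D-Ala, UMtri-L-Lys and ATP. Compound was in DMSO (5% v/v final). After 15 min at 37 °C, Biomol reagent was added and A650 was read 5 min later. Duplicates were run. Residual activity was relative to 5% DMSO controls. IC50 was read as 50% residual activity across seven concentrations.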

Escherichia coli [5] = assay: Inhibition of Escherichia coli MurF using D-Ala-D-Ala/UMtri-mDAP as substrate assessed as residual activity at 100 uM after 15 mins by Malachite green method
Summary of the method: (§3)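 Purified E. coli MurF in 50 mM Hepes pH 8.0, 50 mM MgCl2, 0.005% Triton X-114, with D-Ala-D-Ala, UMtri-mDAP and ATP. Compound was added in DMSO (final 5% v/v). Mixtures were incubated 15 min at 37 °C, quenched with Biomol reagent, and absorbance was read at 650 nm after 5 min. Runs were in duplicate. Residual activity was taken versus DMSO-only controls. IC50 came from residual activity at seven concentrations.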

[6] = Inhibition of Streptococcus pneumoniae MurF using D-Ala-D-Ala/UMtri-L-Lys as substrate after 15 mins by Malachite green method
Summary of the method: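 Purified S. pneumoniae MurF in 50 mM Hepes pH 8.0, 50 mM MgCl2, 0.005% Triton X-114, with D-Ala-D-Ala, UMtri-L-Lys and ATP. Compound was added in DMSO (5% v/v final). Reactions ran 15 min at 37 °C, were stopped with Biomol malachite green reagent, and A650 was measured after 5 min. Runs were in duplicate. Residual activity was versus DMSO controls. IC50 was from seven concentrations.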

[7] = Inhibition of Staphylococcus aureus MurF using D-Ala-D-Ala/UMtri-L-Lys as substrate after 15 mins by Malachite green method; summary of the method: as §2
[8] = Inhibition of Escherichia coli MurF using D-Ala-D-Ala/UMtri-mDAP as substrate after 15 mins by Malachite green method; summary of the method: as §3

| SMILES | MIC (Streptococcus pneumoniae) | Activity (Staphylococcus aureus [1]) | Activity (Escherichia coli [2]) | Activity (Escherichia coli [3]) | Activity (Staphylococcus aureus [4]) | Activity (Escherichia coli [5]) | IC50 [6] | IC50 [7] | IC50 [8] |
| --- | --- | --- | --- | --- | --- | --- | --- | --- | --- |
| CC(=O)Oc1ccc(C2CCc3c(sc(NC(=O)c4cc(S(=O)(=O)N5CCOCC5)c(Cl)cc4Cl)c3C#N)C2)cc1 (stereo unspecified) | > 128 µg/mL | inactive | inactive | inactive | 103% | 91% | 120 nM |  |  |
| N#Cc1c(NC(=O)c2cc(S(=O)(=O)N3CCCC(C(=O)O)C3)c(Cl)cc2Cl)sc2c1CCCC2 (stereo unspecified) | > 128 µg/mL | inactive | inactive | inactive | 102% | 100% | 50000 nM |  |  |
| N#Cc1c(NC(=O)c2cc(S(=O)(=O)N3CCC(=O)CC3)c(Cl)cc2Cl)sc2c1CCCC2 | > 128 µg/mL | inactive | inactive | inactive | 103% | 102% | 3370 nM |  |  |
| N#Cc1c(NC(=O)c2cc(S(=O)(=O)N3CCOCC3)c(Cl)cc2Cl)sc2c1CCN(Cc1ccc3c(c1)OCO3)C2 | > 128 µg/mL | inactive | inactive | inactive |  |  | 990 nM | 109 µM | 73 µM |
| COc1ccc(CN2CCc3c(sc(NC(=O)c4cc(S(=O)(=O)N5CCOCC5)c(Cl)cc4Cl)c3C#N)C2)cc1 | > 128 µg/mL | inactive | inactive | inactive |  |  | 600 nM | 95 µM | 82 µM |
| N#Cc1c(NC(=O)c2cc(S(=O)(=O)N3CCOCC3)c(Cl)cc2Cl)sc2c1CCN(Cc1ccc(O)c(C(=O)O)c1)C2 | > 128 µg/mL | inactive | inactive | inactive |  |  | 1410 nM | 132 µM | 106 µM |
| N#Cc1c(NC(=O)c2cc(S(=O)(=O)N3CCOCC3)c(Cl)cc2Cl)sc2c1CCN(CC1CCCCC1)C2 | > 128 µg/mL | inactive | inactive | inactive | 64% | 63% | 460 nM |  |  |
| N#Cc1c(NC(=O)c2cc(S(=O)(=O)N3CCOCC3)c(Cl)cc2Cl)sc2c1CCN(Cc1cccc(C(=O)O)c1)C2 | > 128 µg/mL | inactive | inactive | inactive |  |  | 2550 nM | 118 µM | 67 µM |
| N#Cc1c(NC(=O)c2cc(S(=O)(=O)N3CCC(O)CC3)c(Cl)cc2Cl)sc2c1CCCC2 | 64 µg/mL (≈ 124 µM) | inactive | inactive | inactive | 101% | 104% | 10400 nM |  |  |
| COc1cc(CN2CCc3c(sc(NC(=O)c4cc(S(=O)(=O)N5CCOCC5)c(Cl)cc4Cl)c3C#N)C2)ccc1O | > 128 µg/mL | inactive | inactive | inactive | 64% |  | 4150 nM |  | 98 µM |
| N#Cc1c(NC(=O)c2cc(S(=O)(=O)N3CCOCC3)c(Cl)cc2Cl)sc2c1CCN(CCC1CCNCC1)C2.O=C(O)C(F)(F)F | > 128 µg/mL | inactive | inactive | inactive | 84% | 93% | 600 nM |  |  |
| CCOC(=O)C1CCCN(S(=O)(=O)c2cc(C(=O)Nc3sc4c(c3C#N)CCCC4)c(Cl)cc2Cl)C1 (stereo unspecified) |  | inactive | inactive | inactive | 93% | 94% | 131000 nM |  |  |
| CC1CCCCN1S(=O)(=O)c1cc(C(=O)Nc2sc3c(c2C#N)CCCC3)c(Cl)cc1Cl (stereo unspecified) | > 128 µg/mL | inactive | inactive | inactive | 103% | 107% | 3750 nM |  |  |
| N#Cc1c(NC(=O)c2cc(S(=O)(=O)N3CCOCC3)c(Cl)cc2Cl)sc2c1CCN(Cc1ccc(C(=O)O)cc1)C2 | > 128 µg/mL | inactive | inactive | inactive |  |  | 860 nM | 110 µM | 118 µM |
| N#Cc1ccc(CN2CCc3c(sc(NC(=O)c4cc(S(=O)(=O)N5CCOCC5)c(Cl)cc4Cl)c3C#N)C2)c(F)c1 | > 128 µg/mL | inactive | inactive | inactive |  | 58% | 1920 nM | 92 µM |  |
| N#Cc1c(NC(=O)c2cc(S(=O)(=O)N3CCOCC3)c(Cl)cc2Cl)sc2c1CCN(Cc1ccc(O)c(O)c1)C2 | > 128 µg/mL | inactive | inactive | inactive | 64% | 78% | 430 nM |  |  |
| N#Cc1ccc(CN2CCc3c(sc(NC(=O)c4cc(S(=O)(=O)N5CCOCC5)c(Cl)cc4Cl)c3C#N)C2)cc1 | > 128 µg/mL | inactive | inactive | inactive |  |  | 1360 nM | 80 µM | 62 µM |
| COc1ccc(CN2CCc3c(sc(NC(=O)c4cc(S(=O)(=O)N5CCOCC5)c(Cl)cc4Cl)c3C#N)C2)cc1O | > 128 µg/mL | inactive | inactive | inactive |  |  | 600 nM | 115 µM | 77 µM |
| N#Cc1c(NC(=O)c2cc(S(=O)(=O)N3CCOCC3)c(Cl)cc2Cl)sc2c1CCN(Cc1ccccc1)C2 | > 128 µg/mL | inactive | inactive | inactive |  |  | 640 nM | 80 µM | 109 µM |
| N#Cc1c(NC(=O)c2cc(S(=O)(=O)N3CCOCC3)c(Cl)cc2Cl)sc2c1CCN(Cc1ccc(O)cc1)C2 | > 128 µg/mL | inactive | inactive | inactive | 84% | 68% | 180 nM |  |  |
| COc1cc(CN2CCc3c(sc(NC(=O)c4cc(S(=O)(=O)N5CCOCC5)c(Cl)cc4Cl)c3C#N)C2)cc(OC)c1O | 16 µg/mL (≈ 24 µM) | inactive | inactive | inactive |  |  | 48000 nM | 84 µM | 78 µM |
| N#Cc1c(NC(=O)c2cc(S(=O)(=O)N3CCOCC3)c(Cl)cc2Cl)sc2c1CCN(Cc1cc(O)ccc1O)C2 | 32 µg/mL (≈ 51.3 µM) | inactive | inactive | inactive | 79% | 81% | 2750 nM |  |  |
| Cl.N#Cc1c(NC(=O)c2cc(S(=O)(=O)N3CCOCC3)c(Cl)cc2Cl)sc2c1CCNC2 | 128 µg/mL | inactive | inactive | inactive | 81% | 94% | 47000 nM |  |  |
| N#Cc1c(NC(=O)c2cc(S(=O)(=O)N3CCC(C(=O)O)CC3)c(Cl)cc2Cl)sc2c1CCCC2 | 64 µg/mL (≈ 118 µM) | inactive | inactive | inactive | 96% | 102% | 17900 nM |  |  |
| CC(C)(C)OC(=O)N1CCc2c(sc(NC(=O)c3cc(S(=O)(=O)N4CCOCC4)c(Cl)cc3Cl)c2C#N)C1 | 128 µg/mL (≈ 213 µM) | inactive | inactive | inactive | 78% | 88% | 19000 nM |  |  |
| COc1ccc(C2CCc3c(sc(NC(=O)c4cc(S(=O)(=O)N5CCOCC5)c(Cl)cc4Cl)c3C#N)C2)cc1 (stereo unspecified) | > 128 µg/mL | inactive | inactive | inactive | 85% | 90% | 170 nM |  |  |
| N#Cc1c(NC(=O)c2cc(S(=O)(=O)N3CCOCC3)c(Cl)cc2Cl)sc2c1CCN(C(=O)c1ccccc1)C2 | > 128 µg/mL | inactive | inactive | inactive | 107% | 93% | 27000 nM |  |  |
| CC(C)(C)OC(=O)N1CCC(CCN2CCc3c(sc(NC(=O)c4cc(S(=O)(=O)N5CCOCC5)c(Cl)cc4Cl)c3C#N)C2)CC1 |  | inactive | inactive | inactive |  |  |  |  |  |
